Peptide text beside a SMILES is read from it.
Tests used:
Rattus norvegicus [1] = test: Variation in mean arterial pressure produced by angiotensin II, 10 min after administration (dose 10 ug/kg/min) in rats; 50/5; format: functional, Artery
In short: (§1)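 Rats were anesthetized and ganglion-blocked. Antagonist was given by iv infusion in µg/kg per min. The pressor response to angiotensin II (30 ng/kg iv) was measured before infusion, during infusion, and 5, 10, 20, 40 and 60 min after it. Responses are given as % of the pre-infusion control, as mean ± SEM, with n = 4–6 rats.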

Rattus norvegicus [2] = test: Variation in mean arterial pressure produced by angiotensin II, 20 min after administration (dose 10 ug/kg/min) in rats; 78/5; format: functional, Artery; in short: as §1
Rattus norvegicus [3] = test: Variation in mean arterial pressure produced by angiotensin II, 40 min after administration (dose 10 ug/kg/min) in rats; 96/4; format: functional, Artery; in short: as §1
Rattus norvegicus [4] = test: Variation in mean arterial pressure produced by angiotensin II, 5 min after administration (dose 10 ug/kg/min) in rats; 29/5; format: functional, Artery; in short: as §1
Rattus norvegicus [5] = test: Variation in mean arterial pressure, produced by angiotensin II upon administration at 10 ug/kg/min in rats; format: functional, Artery; in short: as §1
Rattus norvegicus [6] = test: Variation in mean arterial pressure produced by angiotensin II, 60 min after administration (dose 10 ug/kg/min) in rats; 94/6; format: functional, Artery; in short: as §1
Rattus norvegicus [7] = test: Variation in mean arterial pressure produced by angiotensin II, 10 min after administration (dose 30 ug/kg/min) in rats; 63/3; format: functional, Artery; in short: as §1
Rattus norvegicus [8] = test: Variation in mean arterial pressure produced by angiotensin II, 20 min after administration (dose 30 ug/kg/min) in rats; 87/4; format: functional, Artery; in short: as §1
Rattus norvegicus [9] = test: Variation in mean arterial pressure produced by angiotensin II, 40 min after administration (dose 30 ug/kg/min) in rats; 96/4; format: functional, Artery; in short: as §1
Rattus norvegicus [10] = test: Variation in mean arterial pressure produced by angiotensin II, 5 min after administration (dose 30 ug/kg/min) in rats; 35/1; format: functional, Artery; in short: as §1
Rattus norvegicus [11] = test: Variation in mean arterial pressure produced by angiotensin II, 60 min after administration (dose 30 ug/kg/min) in rats; 97/3; format: functional, Artery; in short: as §1
Rattus norvegicus [12] = test: Variation in mean arterial pressure, produced by angiotensin II upon administration at 30 ug/kg/min in rats; format: functional, Artery; in short: as §1
Oryctolagus cuniculus = species on record: Oryctolagus cuniculus; test: Tested for antagonist activity in rabbit aortic rings, pA2 values were determined from Schild plots.; format: functional; details: Aorta, read-out: pA2 (converted)
In short: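 Isolated rabbit aortic rings were used and contraction was recorded. Agonist activity was tested up to 10⁻⁵ M. For antagonism, angiotensin II concentration-response curves were run with and without three antagonist concentrations. pD2 was taken from the curves and pA2 from Schild plots fitted by least squares.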

Rattus norvegicus [13] = test: Variation in mean arterial pressure produced by angiotensin II, 20 min after administration (dose: 60 ug/kg/min) in rats; 78/5; format: functional, Artery; in short: as §1
Rattus norvegicus [14] = test: Variation in mean arterial pressure produced by angiotensin II, 40 min after administration (dose: 60 ug/kg/min) in rats; 91/4; format: functional, Artery; in short: as §1
Rattus norvegicus [15] = test: Variation in mean arterial pressure produced by angiotensin II, 5 min after administration (dose: 60 ug/kg/min) in rats; 50/5; format: functional, Artery; in short: as §1
Rattus norvegicus [16] = test: Variation in mean arterial pressure produced by angiotensin II, 60 min after administration (dose: 60 ug/kg/min) in rats; 91/5; format: functional, Artery; in short: as §1
Rattus norvegicus [17] = test: Variation in mean arterial pressure, produced by angiotensin II upon administration at 60 ug/kg/min in rats; 6/3; format: functional, Artery; in short: as §1
Rattus norvegicus [18] = test: Variation in mean arterial pressure produced by angiotensin II, 10 min after administration (dose: 60 ug/kg/min) in rats; 61/5; format: functional, Artery; in short: as §1
Rattus norvegicus [19] = species on record: Rattus norvegicus; test: Concentration at which compound antagonizes increase in arterial pressure produced by angiotensin II; details: Artery
Canis familiaris = species on record: Canis familiaris; test: Antagonistic effect on aldosterone secretion by zona glomerulosa cells from canine adrenal glands; format: functional; details: Canis lupus familiaris; Adrenal gland
[20] = Rate constant was determined for the compound; format: ADME

Which results are given for `CNCC(=O)N[C@@H](CCCNC(=N)N)C(=O)N[C@H](C(=O)N[C@@H](Cc1ccc(O)cc1)C(=O)N[C@H](C(=O)N[C@@H](Cc1cnc[nH]1)C(=O)N1CCC[C@H]1C(=O)N[C@@H](C)C(=O)O)C(C)C)C(C)C` [SARALASIN]?
Control (Rattus norvegicus [1]): 50%; Control (Rattus norvegicus [2]): 78%; Control (Rattus norvegicus [3]): 96%; Control (Rattus norvegicus [4]): 29%; Control (Rattus norvegicus [5]): 0%; Control (Rattus norvegicus [6]): 94%

Which Control (Rattus norvegicus [7]) does the source give for `CC[C@H](C)[C@H](NC(=O)[C@H](Cc1ccc(OC)cc1)NC(=O)[C@@H](NC(=O)[C@H](CCCN=C(N)N)NC(=O)CNC)C(C)C)C(=O)N[C@@H](Cc1c[nH]cn1)C(=O)N1CCC[C@H]1C(=O)N[C@@H](Cc1ccccc1)C(=O)O` here?
Its Control is 63%.

What about the Control (Rattus norvegicus [8]) of the same compound?
Its Control is 87%.

And the Control (Rattus norvegicus [9])?
The Control was 96%.

And the Control (Rattus norvegicus [10])?
The Control was 35%.

What about the Control (Rattus norvegicus [11]) of the same compound?
The Control was 97%.

And the Control (Rattus norvegicus [12])?
Its Control is 0%.

Which Kb (Oryctolagus cuniculus) does the source give for `CC[C@H](C)[C@H](NC(=O)[C@H](Cc1ccc(O)cc1)NC(=O)[C@@H](NC(=O)[C@H](CCCN=C(N)N)NC(=O)CNC)C(C)C)C(=O)N[C@@H](Cc1c[nH]cn1)C(=O)N1CCC[C@H]1C(N)=O` here?
Its Kb is 0.0234 µM.

What about the Control (Rattus norvegicus [13]) of the same compound?
Its Control is 78%.

What about the Control (Rattus norvegicus [14]) of the same compound?
Its Control is 91%.

What about the Control (Rattus norvegicus [15]) of the same compound?
Its Control is 50%.

What about the Control (Rattus norvegicus [16]) of the same compound?
The Control was 91%.

What about the Control (Rattus norvegicus [17]) of the same compound?
Its Control is 6%.

And the Control (Rattus norvegicus [18])?
Its Control is 61%.

And the Concentration (ug min-1 kg-1) (Rattus norvegicus [19])?
Its Concentration (ug min-1 kg-1) is 60.

With `CC(C)[C@H](NC(=O)[C@H](CCCN=C(N)N)NC(=O)[C@@H](N)CC(=O)O)C(=O)N[C@@H](Cc1ccc(O)cc1)C(=O)N[C@H](C(=O)N[C@@H](Cc1c[nH]cn1)C(=O)N1CCC[C@H]1C(=O)O)C(C)C` (H-DRVYVHP-OH) as the compound, how does the Concentration (Canis familiaris) read?
The Concentration was 1 mM.

With `CC[C@H](C)[C@H](NC(=O)[C@H](Cc1ccc(O)cc1)NC(=O)[C@@H](NC(=O)[C@H](CCCNC(=N)N)NC(=O)[C@@H](N)CC(=O)O)C(C)C)C(=O)N[C@@H](Cc1cnc[nH]1)C(=O)N1CCC[C@H]1C(=O)N[C@@H](Cc1ccccc1)C(=O)O` [ANGIOTENSIN II] as the compound, how does the pD2 [20] read?
The pD2 was 8.98.
